Measurements published in ChEMBL document CHEMBL4715738, “In Vitro Antibacterial Activity of Curcumin-Polymyxin B Combinations against Multidrug-Resistant Bacteria Associated with Traumatic Wound Infections” (J Nat Prod, 2016).

Experiments:
Format in all cases: functional
[1] = test system: Stenotrophomonas maltophilia; experiment: Antibacterial activity against Stenotrophomonas maltophilia SMB07 assessed as reduction in bacterial growth incubated for 24 hrs in presence of curcumin
Acinetobacter baumannii [2] = experiment: Antibacterial activity against Acinetobacter baumannii AB12 harboring OXA-23 assessed as reduction in bacterial growth incubated for 24 hrs in presence of curcumin
Streptococcus pyogenes [3] = experiment: Antibacterial activity against Streptococcus pyogenes SPY2 assessed as reduction in bacterial growth incubated for 24 hrs in presence of curcumin
Escherichia coli [4] = experiment: Synergistic antibacterial activity against Escherichia coli EC204 harboring NDM-1 assessed as fractional inhibitory concentration index measured after 24 hrs in presence of curcumin by checkerboard assay
Outline: (§1)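 FICI was derived from checkerboard MICs. Synergy was defined as FICI ≤ 0.5 and additive as FICI > 0.5−4.0. Where an MIC was not reached, the dilution above the maximum dose was used in the FICI calculation. Experiments were run in triplicate and reported as means.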

Streptococcus pyogenes [5] = experiment: Antibacterial activity against Streptococcus pyogenes SPY3 assessed as reduction in bacterial growth incubated for 24 hrs in presence of curcumin
[6] = test system: Stenotrophomonas maltophilia; experiment: Antibacterial activity against Stenotrophomonas maltophilia NCTC 10258 assessed as reduction in bacterial growth incubated for 24 hrs in presence of curcumin
Staphylococcus aureus [7] = experiment: Antibacterial activity against Staphylococcus aureus ATCC 25923 assessed as reduction in bacterial growth incubated for 24 hrs in presence of curcumin
Pseudomonas aeruginosa [8] = experiment: Synergistic antibacterial activity against Pseudomonas aeruginosa ATCC 27853 assessed as fractional inhibitory concentration index measured after 24 hrs in presence of curcumin by checkerboard assay
Outline: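 FICI calculated from combination MICs; ≤0.5 taken as synergy and >0.5–4.0 as additive. Where an MIC was not reached, the dilution above the highest concentration tested was used in the calculation. Run in triplicate and reported as means.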

Staphylococcus aureus [9] = experiment: Synergistic antibacterial activity against methicillin-resistant Staphylococcus aureus NCTC 12493 assessed as fractional inhibitory concentration index measured after 24 hrs in presence of curcumin by checkerboard assay; outline: as §1
Enterococcus faecium [10] = experiment: Synergistic antibacterial activity against vancomycin-resistant Enterococcus faecium OEF65 assessed as fractional inhibitory concentration index measured after 24 hrs in presence of curcumin by checkerboard assay; outline: as §1
[11] = test system: Stenotrophomonas maltophilia; experiment: Antibacterial activity against Stenotrophomonas maltophilia SMS01 assessed as reduction in bacterial growth incubated for 24 hrs in presence of curcumin
Escherichia coli [12] = experiment: Additive antibacterial activity against Escherichia coli NCTC 12241 assessed as fractional inhibitory concentration index measured after 24 hrs in presence of curcumin by checkerboard assay
Acinetobacter baumannii [13] = experiment: Synergistic antibacterial activity against Acinetobacter baumannii AB14 harboring OXA-23 clone 1 assessed as fractional inhibitory concentration index measured after 24 hrs in presence of curcumin by checkerboard assay; outline: as §1
Pseudomonas aeruginosa [14] = experiment: Antibacterial activity against Pseudomonas aeruginosa PAO1 assessed as reduction in bacterial growth incubated for 24 hrs in presence of polymyxin B
Streptococcus pyogenes [15] = experiment: Potentiation of polymyxin B-induced antibacterial activity against Streptococcus pyogenes SPY2 assessed as fold reduction in polymyxin B MIC measured after 24 hrs […] checkerboard assay
Outline: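 Polymyxin B MIC measured alone and in combination with curcumin; fold reduction derived from the two MICs. Experiments run in triplicate and reported as mean values.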

Pseudomonas aeruginosa [16] = experiment: Bactericidal activity against Pseudomonas aeruginosa ATCC 27853 assessed as log reduction in colony forming units at 0.5 fold MIC measured after 24 hrs in presence of polymyxin B at MIC by time kill assay
Outline: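 Time-kill in Mueller-Hinton 2 broth. Inoculum was a 1/1000 dilution of a 16 h overnight culture, about 10^6 CFU/mL, 10 mL per tube. Arms were each agent alone at ×1 MIC, or the combination at ×1 MIC plus ×0.5 MIC partner. Incubated at 37 °C with continuous agitation for 24 h. Samples taken at 0, 2, 4, 6 and 24 h, serially diluted and plated on IsoSensitest agar for CFU counts.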

[17] = test system: Stenotrophomonas maltophilia; experiment: Potentiation of polymyxin B-induced antibacterial activity against Stenotrophomonas maltophilia NCTC 10258 assessed as fold reduction in polymyxin B MIC measured after 24 hrs in presence of polymyxin B by checkerboard assay
Pseudomonas aeruginosa [18] = experiment: Potentiation of polymyxin B-induced antibacterial activity against Pseudomonas aeruginosa PA14 assessed as fold reduction in polymyxin B MIC measured after 24 hrs in presence of polymyxin B by checkerboard assay
Staphylococcus aureus [19] = experiment: Antibacterial activity against Staphylococcus aureus ATCC 25923 assessed as reduction in bacterial growth incubated for 24 hrs in presence of polymyxin B
[20] = test system: Stenotrophomonas maltophilia; experiment: Bactericidal activity against Stenotrophomonas maltophilia NCTC 102586 assessed as bacterial cell death at 0.5 fold MIC measured after 4 to 6 hrs in presence of polymyxin B at MIC by time kill assay relative to control; conditions: time 4-6 hrs
Outline: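 Time-kill in 10 mL Mueller-Hinton 2 broth, 37 °C with continuous agitation, 24 h. Inoculum was a 1/1000 dilution of a 16 h overnight culture, about 10^6 CFU/mL. Single agents at 1× MIC; combination at 1× MIC polymyxin B plus 0.5× MIC curcumin. Samples at 0, 2, 4, 6 and 24 h were serially diluted and plated on IsoSensitest agar for CFU/mL.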

Pseudomonas aeruginosa [21] = experiment: Antibacterial activity against Pseudomonas aeruginosa PA14 assessed as reduction in bacterial growth incubated for 24 hrs in presence of polymyxin B
[22] = test system: Stenotrophomonas maltophilia; experiment: Antibacterial activity against Stenotrophomonas maltophilia SMS01 assessed as reduction in bacterial growth incubated for 24 hrs in presence of polymyxin B
Enterococcus faecium [23] = experiment: Antibacterial activity against vancomycin-resistant Enterococcus faecium OEF42 assessed as reduction in bacterial growth incubated for 24 hrs in presence of polymyxin B
Enterococcus faecium [24] = experiment: Antibacterial activity against vancomycin-resistant Enterococcus faecium OEF65 assessed as reduction in bacterial growth incubated for 24 hrs in presence of polymyxin B
Escherichia coli [25] = experiment: Antibacterial activity against Escherichia coli EC2 harboring CTX-M-15 assessed as reduction in bacterial growth incubated for 24 hrs in presence of polymyxin B
Acinetobacter baumannii [26] = experiment: Antibacterial activity against Acinetobacter baumannii AB12 harboring OXA-23 assessed as reduction in bacterial growth incubated for 24 hrs in presence of polymyxin B
Pseudomonas aeruginosa [27] = experiment: Antibacterial activity against Pseudomonas aeruginosa ATCC 27853 assessed as reduction in bacterial growth incubated for 24 hrs in presence of polymyxin B

With `CC[C@H](C)CCCCC(=O)N[C@@H](CCN)C(=O)N[C@H](C(=O)N[C@@H](CCN)C(=O)N[C@H]1CCNC(=O)[C@H]([C@@H](C)O)NC(=O)[C@H](CCN)NC(=O)[C@H](CCN)NC(=O)[C@H](CC(C)C)NC(=O)[C@@H](Cc2ccccc2)NC(=O)[C@H](CCN)NC1=O)[C@@H](C)O.O=S(=O)(O)O` the MIC [1] was 0.0313 µM, the MIC (Acinetobacter baumannii [2]) was 0.024 µM and the MIC (Streptococcus pyogenes [3]) was 0.79 µM. The “fractional inhibitory concentration index (FICI)” value (Escherichia coli [4]) was 0.313, the MIC (Streptococcus pyogenes [5]) was 0.79 µM and the MIC [6] was 0.008 µM. The MIC (Staphylococcus aureus [7]) was 6.1 µM, the “fractional inhibitory concentration index (FICI)” value (Pseudomonas aeruginosa [8]) was 0.079 and the “fractional inhibitory concentration index (FICI)” value (Staphylococcus aureus [9]) was 0.031. For the same molecule, the “fractional inhibitory concentration index (FICI)” value (Enterococcus faecium [10]) was 0.281, the MIC [11] was 0.024 µM and the “fractional inhibitory concentration index (FICI)” value (Escherichia coli [12]) was 0.52. For the same molecule, the “fractional inhibitory concentration index (FICI)” value (Acinetobacter baumannii [13]) was 0.375.

With `COc1cc(/C=C/C(=O)CC(=O)/C=C/c2ccc(O)c(OC)c2)ccc1O` [CURCUMIN] the MIC (Pseudomonas aeruginosa [14]) was 43 µM, the “fold change (FC)” value (Streptococcus pyogenes [15]) was 3 and the Activity (Pseudomonas aeruginosa [16]) was greater than 3 log10CFU/ml. The “fold change (FC)” value [17] was 3, the “fold change (FC)” value (Pseudomonas aeruginosa [18]) was 3 and the MIC (Staphylococcus aureus [19]) was 87 µM. The Activity [20] was 100%, the MIC (Pseudomonas aeruginosa [21]) was 22 µM and the MIC [22] was 22 µM. For the same molecule, the MIC (Enterococcus faecium [23]) was 22 µM, the MIC (Enterococcus faecium [24]) was 43 µM and the MIC (Escherichia coli [25]) was 43 µM. The MIC (Acinetobacter baumannii [26]) was 87 µM and the MIC (Pseudomonas aeruginosa [27]) was 174 µM.
